In experiment [1] the target is Potassium voltage-gated channel subfamily KQT member 1 (Homo sapiens) (UniProt P51787). Kind of experiment: blockers of human KCNQ1 channel – cell-based, Tl flux, duplicate, confirmation (AID 588353;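 active = primary screen active, with duplicate mean exceeding buffer control mean plus 3 SD of buffer wells, cut at about 28% in these data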;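 note: 0% = buffer control ratio and 100% = XE991 inhibitor control ratio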). The conditions noted are these: KCNQ1 cell line, FluxOR thallium flux fluorescence, at 10 µM, stronger effect = higher value. The essentials:
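Material: stable KCNQ1-expressing CHO cell line. Incubation: compound exposure 20 min at room temperature. Replication: duplicates, mean used. Control set: buffer and XE991. Evaluation: percent inhibition relative to buffer and XE991. Reagent: Tl2SO4 plus K2SO4 stimulus, each 12.5 mM in 5x stock. Measured by: thallium-sensitive FluxOR dye fluorescence.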

Experiment [2] can be described thus: nonspecific activity in CHO-K1 cells without KCNQ1 – parental CHO cells, Tl flux, counter-screen for KCNQ1 inhibitor project (AID 588366;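 active = mean of duplicate thallium-flux fluorescence ratios in parental host cells more than 5 SD below the buffer control mean, cut at about 0.38 in these data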;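 note: ratio is peak minus minimum fluorescence divided by baseline fluorescence; actives read low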). The conditions noted are these: parental CHO-K1, FluxOR thallium flux fluorescence ratio; at 10 µM; stronger effect = lower value; zero means no signal rise above baseline. The essentials:
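material = parental CHO-K1 cells lacking KCNQ1 channel expression | schedule = FluxOR dye loading 90 min, compound exposure 20 min, room temperature | technique = kinetic Tl+ flux fluorescence with FluxOR dye | controls = assay buffer-only wells as negative controls | replicates = each compound tested in duplicate wells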
For orientation: Counterscreens check selectivity or assay interference.

The target of experiment [3] is Potassium voltage-gated channel subfamily KQT member 1 (Homo sapiens) (UniProt P51787). Kind of experiment: block of human KCNQ1 potassium current – cell-based, automated electrophysiology, orthogonal assay, confirmation (AID 624120;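 active = KCNQ1 current drop exceeding 3 SD of negative control wells, seen in both duplicate runs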). Particulars: KCNQ1-CHO cells, automated patch clamp current; at 10 µM. The method in brief: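 System: KCNQ1-expressing CHO cells; Medium: external buffer at pH 7.4; Probe or stimulus: 2,000 ms voltage steps to +40 mV from -80 mV; Compound: 10 µM final, single dose; Technique: automated perforated-patch voltage clamp using amphotericin B; Measure: percent change in steady-state +40 mV current, post- versus pre-compound; Benchmarks: negative controls; Replication: duplicates.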

The target in experiment [4] is Potassium voltage-gated channel subfamily KQT member 2 (Rattus norvegicus) (UniProt O88943). Kind of experiment: block of rat KCNQ2 potassium channel – cell-based, selectivity assay for KCNQ1 inhibitor project (AID 651746;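 active = mean percent inhibition of the KCNQ2 thallium signal more than 5 SD above the buffer-only control wells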;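 for inhibition: 0% = buffer control wells and 100% = XE-991 inhibitor control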). The conditions noted are these: KCNQ2 cells, FluxOR thallium flux fluorescence, at 10 µM; stronger effect = higher value.
A short description of experiment [5]: nonspecific flux increase, KCNQ1-free cells – parental CHO cells, counter-screen for KCNQ1 potentiator project (AID 493006;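 active = duplicate-averaged activation above buffer control mean plus 5 SD of those controls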;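 for activation: fluorescence ratio of max minus min over baseline after K+ and Tl+ depolarization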). The conditions noted are these: parental CHO-K1 cells, FluxOR thallium flux, at 10 µM; stronger effect = higher value. The essentials:
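Material: untransfected host CHO-K1 cells with FluxOR thallium dye. Timing: overnight 37 °C plating, 90 min RT dye, 20 min compound. Detection: kinetic FluxOR fluorescence, 10 s baseline, 110 s after stimulus. Read-out basis: max-minus-min fluorescence over baseline, percent of buffer-to-R-L3 span. Replicates: duplicate wells per compound, percent values averaged.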

For experiment [6], the target named is Potassium voltage-gated channel subfamily KQT member 1 (Homo sapiens) (UniProt P51787). Kind of experiment: enhancement of KCNQ1 channel thallium flux – FluxOR thallium flux, CHO cells, duplicates, confirmation (AID 493007).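 For outcome: cells depolarized by a potassium plus thallium sulfate stimulus after compound.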 The conditions noted are these: KCNQ1 cell line, FluxOR thallium flux fluorescence, at 10 µM; stronger effect = higher value, % of reference activator effect, buffer zero. The method in brief: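 Test system – KCNQ1-expressing CHO cell line · Incubation – FluxOR dye loading 90 min, compound exposure 20 min, room temperature · Detection – FluxOR Tl+ flux fluorescence, 10 s baseline plus 110 s recording · Controls – buffer-only wells as 0% and R-L3 activator as 100%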

Experiment [7] has the same target. Kind of experiment: KCNQ1 activators by electrophysiology – IonWorks patch clamp, KCNQ1-CHO cells, orthogonal assay for KCNQ1 potentiator project, confirmation (AID 493184;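 active = current rise at least 3 SD above the untreated control mean in each of two repeat wells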;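 for current potentiation: percent change of the same well's current before compound addition so 0% = no change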). The conditions noted are these: automated patch clamp current, at 10 µM; stronger effect = higher value. The method in brief:
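Read-out: Percent current increase versus pre-compound level | Assay system: CHO cells carrying KCNQ1 | Measured by: Automated perforated-patch electrophysiology | Medium: External bath solution at pH 7.4 | Dosing: One dose, 10 µM final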

The target in experiment [8] is T1, Potassium voltage-gated channel subfamily E member 1 (Homo sapiens) + Potassium voltage-gated channel subfamily KQT member 1 (Homo sapiens) (UniProt P15382+P51787). Kind of experiment: KCNQ1-E1 channel activation – thallium flux, CHO-K1 KCNQ1/E1 cells, selectivity assay for KCNQ1 potentiator project, confirmation (AID 493186;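 active = mean duplicate activation above the buffer control mean plus 5 SD of those controls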). The conditions noted are these: FluxOR thallium flux, at 10 µM; stronger effect = higher value. The method in brief:
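Test system: CHO-K1 cells with KCNQ1/E1; dosing: one test concentration; signal: FluxOR Tl+ flux fluorescence, kinetic read; incubation: 90-min dye loading then 20-min compound exposure, both at room temperature; read-out basis: percent of R-L3 effect over buffer; replication: duplicate wells per compound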

Experiment [9] addresses T1, Potassium voltage-gated channel subfamily E member 1 (Homo sapiens) + Potassium voltage-gated channel subfamily KQT member 1 (Homo sapiens). Kind of experiment: block of human IKs channel complex – CHO-K1 cells, thallium flux, FluxOR, selectivity assay for KCNQ1 inhibitor project (AID 652147;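 active = mean percent inhibition of duplicate wells above the buffer-only control mean plus 3 SD of those controls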;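 for inhibition: 0% = buffer only wells and 100% = XE-991 inhibitor control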). The conditions noted are these: KCNQ1/KCNE1 cells, FluxOR thallium flux fluorescence, at 10 µM; stronger effect = higher value. The method in brief: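 Assay system: KCNQ1/KCNE1 cells | Timing: FluxOR dye loading 90 min, compound exposure 20 min, both room temperature | Detection: Kinetic FluxOR thallium-sensitive fluorescence, 1 Hz sampling, 150 s post-stimulus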

Structures are written as SMILES. Unmarked numbers belong to inactive results. Some of the results follow. The source made the active and inactive calls.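 Rule for the calls, unless noted: active = potentiation averaged over duplicate wells exceeding buffer-only control mean by more than 3 SD; inactive = the rest.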

As usually defined, the inhibition is the change of the read-out against control, counted positive when it falls.

Chain of Potassium voltage-gated channel subfamily KQT member 2 (Rattus norvegicus) (O88943 whole entry, looked up): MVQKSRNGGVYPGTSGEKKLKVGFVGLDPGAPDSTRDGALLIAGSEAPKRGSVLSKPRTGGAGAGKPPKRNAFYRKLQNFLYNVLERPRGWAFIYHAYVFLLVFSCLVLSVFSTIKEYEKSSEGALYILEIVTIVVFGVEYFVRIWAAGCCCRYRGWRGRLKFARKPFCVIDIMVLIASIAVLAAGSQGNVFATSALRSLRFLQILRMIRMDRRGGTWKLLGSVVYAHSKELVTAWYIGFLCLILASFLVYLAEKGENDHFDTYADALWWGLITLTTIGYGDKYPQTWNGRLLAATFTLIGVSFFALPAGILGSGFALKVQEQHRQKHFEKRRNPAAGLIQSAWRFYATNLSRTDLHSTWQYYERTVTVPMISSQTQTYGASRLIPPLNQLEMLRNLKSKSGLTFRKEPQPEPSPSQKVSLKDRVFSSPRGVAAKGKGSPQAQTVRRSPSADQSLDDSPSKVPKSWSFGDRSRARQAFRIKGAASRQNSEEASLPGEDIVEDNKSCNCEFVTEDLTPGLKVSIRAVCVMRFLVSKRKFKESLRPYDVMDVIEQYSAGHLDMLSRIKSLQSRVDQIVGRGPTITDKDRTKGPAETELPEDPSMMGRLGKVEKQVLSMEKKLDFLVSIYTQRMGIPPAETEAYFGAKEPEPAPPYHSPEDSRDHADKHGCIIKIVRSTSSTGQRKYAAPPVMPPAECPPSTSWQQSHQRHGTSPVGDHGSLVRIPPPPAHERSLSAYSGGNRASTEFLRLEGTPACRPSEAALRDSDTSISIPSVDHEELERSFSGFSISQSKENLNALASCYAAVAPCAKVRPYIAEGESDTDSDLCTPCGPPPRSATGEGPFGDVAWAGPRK
T1 sequence (P51787 whole entry, looked up): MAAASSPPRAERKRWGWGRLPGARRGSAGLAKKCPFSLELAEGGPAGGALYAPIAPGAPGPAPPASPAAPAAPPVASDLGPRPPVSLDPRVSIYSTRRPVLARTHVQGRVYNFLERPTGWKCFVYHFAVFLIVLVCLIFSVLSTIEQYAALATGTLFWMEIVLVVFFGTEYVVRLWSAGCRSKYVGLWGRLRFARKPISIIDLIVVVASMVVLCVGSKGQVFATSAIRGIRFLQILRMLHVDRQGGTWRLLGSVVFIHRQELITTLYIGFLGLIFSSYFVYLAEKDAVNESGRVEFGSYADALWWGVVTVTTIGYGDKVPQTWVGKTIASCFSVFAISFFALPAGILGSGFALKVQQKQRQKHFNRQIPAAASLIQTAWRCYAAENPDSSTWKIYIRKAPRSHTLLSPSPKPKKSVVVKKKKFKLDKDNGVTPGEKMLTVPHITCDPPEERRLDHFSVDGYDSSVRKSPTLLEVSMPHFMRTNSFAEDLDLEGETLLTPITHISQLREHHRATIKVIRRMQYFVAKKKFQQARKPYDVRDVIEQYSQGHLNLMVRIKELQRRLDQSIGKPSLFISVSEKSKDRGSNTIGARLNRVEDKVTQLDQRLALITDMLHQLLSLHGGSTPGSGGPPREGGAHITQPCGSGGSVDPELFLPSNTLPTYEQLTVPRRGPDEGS
Chain of Potassium voltage-gated channel subfamily KQT member 1 (Homo sapiens) (P51787 whole entry, looked up): as above

For `Cc1cccc(N2CCN(C(=O)c3cnn4c(C(F)F)cc(-c5ccccc5)nc34)CC2)c1C`, the values for the inhibition in experiment [1] and in experiment [4] were 146% (active) and 115% (active), respectively. In addition, the fluorescence ratio (Tl flux) in experiment [2] was 0.416. Further, the molecule was classed as inactive in [3].
Regarding `CC(C)(C)c1ccc(CN2N=Nc3ccccc3S2(=O)=O)cc1`, the outcome in [5], in [6] and in experiment [7] was inactive.
As to `O=C(NC(=S)NC1CCCc2ccccc21)c1ccc(F)cc1` (centres undefined), the outcome in [5], in experiment [7] and in experiment [8] was inactive. The potentiation in [6] was 19.5% (active).
Regarding `O=C(Nc1ccc(Cl)c(Cl)c1)N1CC=C(c2ccccc2)CC1`, the figures for the inhibition in [1], in experiment [4] and in experiment [9] were 122% (active), 110% (active) and 134% (active), respectively. Moreover, the fluorescence ratio (Tl flux) in experiment [2] is 0.411. In addition, the result in experiment [3] was inactive.
As for `O=C(c1ccc(COc2c(F)c(F)cc(F)c2F)o1)N1CCN(c2ccc(Cl)cc2)CC1`, the outcome in experiment [5], in experiment [6] and in experiment [7] was inactive.
With `CCCCNC(=O)CNC(=O)c1nn(-c2ccc(OC)cc2OC)c(=O)c2ccccc12`, the outcome in [5], in experiment [6] and in experiment [7] was inactive.
In the case of `COC(=O)c1cc(-c2cc(OC)ccc2OC)nc2c1c(=O)n(C)c(=O)n2Cc1ccccc1`, the result in experiment [5], in experiment [6] and in [7] was inactive.
Turning to `Cc1ccc(/C=C2\SC(=S)N(NS(=O)(=O)c3ccc(C)cc3)C2=O)cc1`, the outcome in [5] and in [8] was inactive. Besides, the potentiation in experiment [6] was 25.5% (active). The current potentiation in [7] was 21.1% (active).
As to `O=C(NC(=S)Nc1ccc(Br)cn1)c1cccs1`, the outcome in experiment [5], in experiment [6] and in experiment [7] was inactive.
In the case of `CCS(=O)(=O)N1Cc2ccccc2CC1C(=O)Nc1cccc(S(=O)(=O)N(C)C)c1` (centres undefined), the outcome in [5], in experiment [6], in experiment [7] and in experiment [8] was inactive.
Turning to `CCOC(=O)c1cnc(SC)nc1Sc1ccc(Cl)cc1Cl`, the inhibition is 97.5% (active) in experiment [1], 93% (active) in experiment [4] and 111% (active) in experiment [9]. In addition, the fluorescence ratio (Tl flux) in experiment [2] is 0.406. The outcome in experiment [3] was inactive.
For the molecule `COc1ccc(C2c3ccc4ccccc4c3Oc3ncn(CCCO)c(=N)c32)cc1OC` (centres undefined), the outcome in experiment [5], in [6], in experiment [7] and in [8] was inactive.
Regarding `O=C(c1nnsc1S(=O)c1ccc(Cl)cc1)N1CCOCC1` (centres undefined), the result in experiment [5], in experiment [7] and in experiment [8] was inactive. Moreover, the potentiation in experiment [6] was 17.5% (active).
As to `O=C(CCSc1ccccc1)Nc1ccc(S(=O)(=O)Nc2ncccn2)cc1`, the outcome in experiment [5], in experiment [6] and in experiment [7] was inactive.
For `COc1cccc(NC(=O)CSCc2cc(=O)n3ccsc3n2)c1`, the result in [5], in [6] and in [7] was inactive.
Take `O=C(OCc1ccccc1)C1=NNC2C(=O)N(c3ccccc3)C(=O)C12` (centres undefined): the outcome in experiment [5], in experiment [6], in [7] and in experiment [8] was inactive.
Turning to `O=C(NC(=S)Nc1nc2c(s1)CCCC2)c1ccc(C(=O)c2ccccc2)cc1`, the activation in [5] is 138% (active). For the same molecule, in experiment [6], the potentiation is 30% (active). Besides, the result in experiment [7] was inactive.
As for `CCOc1cc(S(=O)(=O)Nc2ccc(Cl)cn2)ccc1Cl`, the outcome in experiment [5], in [6] and in [7] was inactive.
`S=c1[nH]c2ccccc2c2ccccc12`: the activation in experiment [5] was 148% (active). For the same molecule, the result in experiment [6] and in experiment [7] was inactive.
Consider `Cc1ccc(-c2nn(-c3ccccc3)cc2/C=N/n2c(-c3cccs3)n[nH]c2=S)cc1`, for which the result in [5], in experiment [7] and in experiment [8] was inactive. The potentiation in experiment [6] is 23% (active).
In the case of `CN(C)CCCNc1cc(-c2ccccc2)nc2cc(-c3cccc(F)c3)nn12`, the activation in experiment [5] was 180% (active). For the same molecule, the potentiation in experiment [6] was 57% (active). In addition, the outcome in experiment [7] was inactive.
For the molecule `COc1cccc(CN2CCN(Cc3cc4ccccc4[nH]3)CC2CCO)c1` (centres undefined), the outcome in experiment [5], in [7] and in [8] was inactive. Also, the potentiation in [6] is 20% (active).
Consider `O=C(N1CCOCC1)N1CCC(n2nnc3ccccc32)CC1`, for which the result in experiment [5], in experiment [6] and in experiment [7] was inactive.
On to `COC(=O)c1ccc(CSc2nnc(SCc3ccc(C(=O)OC)o3)s2)o1`, for which the outcome in experiment [5], in experiment [6] and in experiment [7] was inactive.
Turning to `CCc1ccc(C2c3[nH]c4ccccc4c3CCN2C(=O)CN2CCN(CC)CC2)cc1` (centres undefined), the outcome in experiment [5], in experiment [6] and in [7] was inactive.
With `COc1ccc(/C=C(\NC(=O)c2cccs2)C(=O)N2CCOCC2)cc1OC`, the activation in [5] was 137% (active). Also, the potentiation in [6] was 29.5% (active). Besides, in experiment [7], the outcome was inactive.
In the case of `N#C/C(=C/c1cn(-c2ccccc2)nc1-c1cccc(OCc2ccc(F)cc2)c1)C(=O)NCCCn1ccnc1`, the result in [5], in experiment [6] and in experiment [7] was inactive.
In the case of `Cc1nc2ccccc2cc1OCc1ccc(F)cc1`, the figures for the inhibition in experiment [1], in experiment [4] and in experiment [9] were 126% (active), 99% (active) and 88.5% (active), respectively. Also, the fluorescence ratio (Tl flux) in [2] is 0.438. In addition, the result in experiment [3] was inactive.
With `C=CCSc1nsc(NC(=O)Nc2cccc(C(C)=O)c2)n1`, the figures for the inhibition in [1], in experiment [4] and in experiment [9] were 100% (active), 74% (active) and 60% (active), respectively. Moreover, in experiment [2], the fluorescence ratio (Tl flux) was 0.489. For the same molecule, the molecule was called inactive in [3].
In the case of `CCOC(=O)c1sc(NC(=O)c2ccccc2C(=O)O)c(C(=O)OCC)c1C`, the outcome in experiment [5], in experiment [6] and in experiment [7] was inactive.
Turning to `COc1ccc(OC)c(Nc2cc3ccccc3c(=O)[nH]2)c1`, the outcome in experiment [5], in experiment [6], in [7] and in experiment [8] was inactive.
As for `Fc1ccc2[nH]c3c(N4CCSCC4)ncnc3c2c1`, in [1], the inhibition was 162% (active). Also, in [2], the fluorescence ratio (Tl flux) was 0.362 (active). In addition, the outcome in experiment [4] and in experiment [9] was inactive.
With `O=C(Nc1ccc2ccccc2c1)Nc1ccc2snnc2c1`, the inhibition in experiment [1] is 41.5% (active). Further, the fluorescence ratio (Tl flux) in [2] was 0.539. Besides, the molecule was called inactive in [4] and in experiment [9].

The values are drawn from PubChem BioAssay.
